From ChEMBL document CHEMBL1152507, “An extended study of dimeric phenyl tropanes” (Bioorg Med Chem, 2009) come the findings set out here.

Molecules are shown by their SMILES.

The species named for experiment [1] is Homo sapiens. The experiment can be described thus: Selectivity ratio of Ki for human SERT to Ki for human DAT.
Experiment [2] deals with Sodium-dependent dopamine transporter (Homo sapiens, UniProt Q01959). The experiment can be described thus: Displacement of [125I]methyl 3-(4-iodophenyl)-8-methyl-8-aza-bicyclo[3.2.1]octane-2-carboxylate from human recombinant DAT expressed in african green monkey COS1 cells by liquid scintillation counting. The class given is cell-based, COS-1. An outline of the steps: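 Membranes from COS-1 cells stably expressing cloned human transporter; cells scraped, homogenized in ice-cold 150 mM NaCl/50 mM Tris/20 mM EDTA, pelleted at 12,000g, resuspended in PBSCM, stored at -80 °C. 5 µg protein/well incubated with test drug and 0.1–0.25 nM 125I-radioligand for 1 h at 20 °C. Filtered on PEI-presoaked GF/B filters, washed thrice with ice-cold water.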
Chain of Sodium-dependent dopamine transporter (Q01959 whole entry): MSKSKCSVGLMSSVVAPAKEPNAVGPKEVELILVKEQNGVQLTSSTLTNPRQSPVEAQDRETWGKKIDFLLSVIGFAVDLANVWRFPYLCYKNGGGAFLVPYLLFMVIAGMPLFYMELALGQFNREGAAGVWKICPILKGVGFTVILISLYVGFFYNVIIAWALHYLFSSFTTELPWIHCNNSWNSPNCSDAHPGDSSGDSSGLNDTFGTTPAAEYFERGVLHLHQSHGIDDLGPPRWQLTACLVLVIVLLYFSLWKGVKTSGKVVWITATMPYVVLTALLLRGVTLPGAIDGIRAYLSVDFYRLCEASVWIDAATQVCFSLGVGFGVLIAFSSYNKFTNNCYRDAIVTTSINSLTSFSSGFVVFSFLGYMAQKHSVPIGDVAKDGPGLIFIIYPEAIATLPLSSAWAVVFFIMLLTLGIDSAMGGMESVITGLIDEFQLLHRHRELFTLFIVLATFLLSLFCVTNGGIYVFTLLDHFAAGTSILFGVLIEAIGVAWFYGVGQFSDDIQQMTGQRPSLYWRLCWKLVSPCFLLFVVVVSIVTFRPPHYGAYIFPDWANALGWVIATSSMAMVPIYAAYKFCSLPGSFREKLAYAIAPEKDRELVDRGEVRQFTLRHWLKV
In general terms: Displacement assays read how much labelled ligand stays bound in the presence of the test substance.

Experiment [3] has as its target Sodium-dependent serotonin transporter (Homo sapiens, UniProt P31645). The experiment can be described thus: Displacement of [125I]methyl 3-(4-iodophenyl)-8-methyl-8-aza-bicyclo[3.2.1]octane-2-carboxylate from human recombinant SERT expressed in african green monkey COS1 cells by liquid scintillation counting. It is filed as cell-based, COS-1. An outline of the steps: (§1)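 Membranes from COS-1 cells stably expressing cloned human transporter; cells scraped, homogenized in ice-cold 150 mM NaCl/50 mM Tris/20 mM EDTA, pelleted at 12,000g, resuspended in PBSCM, stored at -80 °C. Filtered on PEI-presoaked GF/B filters, washed thrice with ice-cold water.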

The species named for experiment [4] is Homo sapiens. Briefly: Selectivity ratio of Ki for human NET to Ki for human DAT.
Experiment [5] has as its target Sodium-dependent noradrenaline transporter (Homo sapiens, UniProt P23975). Briefly: Displacement of [125I]methyl 3-(4-iodophenyl)-8-methyl-8-aza-bicyclo[3.2.1]octane-2-carboxylate from human recombinant NET expressed in african green monkey COS1 cells by liquid scintillation counting. It is filed as cell-based, COS-1. An outline of the steps: as §1

Chain of Sodium-dependent serotonin transporter (P31645 whole entry): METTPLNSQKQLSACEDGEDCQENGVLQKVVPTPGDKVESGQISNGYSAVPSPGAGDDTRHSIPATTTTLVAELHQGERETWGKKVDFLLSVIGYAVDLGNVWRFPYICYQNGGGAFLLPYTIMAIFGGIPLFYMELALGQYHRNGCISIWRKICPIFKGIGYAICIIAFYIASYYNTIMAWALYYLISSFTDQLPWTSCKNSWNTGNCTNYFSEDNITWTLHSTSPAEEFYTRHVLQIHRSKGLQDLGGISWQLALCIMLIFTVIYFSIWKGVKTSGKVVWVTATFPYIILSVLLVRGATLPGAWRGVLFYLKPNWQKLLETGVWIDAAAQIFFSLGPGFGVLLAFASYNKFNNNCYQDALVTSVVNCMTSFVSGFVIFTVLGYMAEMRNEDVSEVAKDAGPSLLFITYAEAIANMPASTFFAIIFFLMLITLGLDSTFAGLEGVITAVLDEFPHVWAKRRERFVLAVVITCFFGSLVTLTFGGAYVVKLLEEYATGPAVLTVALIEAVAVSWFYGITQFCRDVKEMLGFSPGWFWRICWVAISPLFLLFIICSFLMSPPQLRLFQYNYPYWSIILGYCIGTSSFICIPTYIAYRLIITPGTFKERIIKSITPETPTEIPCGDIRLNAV
Chain of Sodium-dependent noradrenaline transporter (P23975 whole entry): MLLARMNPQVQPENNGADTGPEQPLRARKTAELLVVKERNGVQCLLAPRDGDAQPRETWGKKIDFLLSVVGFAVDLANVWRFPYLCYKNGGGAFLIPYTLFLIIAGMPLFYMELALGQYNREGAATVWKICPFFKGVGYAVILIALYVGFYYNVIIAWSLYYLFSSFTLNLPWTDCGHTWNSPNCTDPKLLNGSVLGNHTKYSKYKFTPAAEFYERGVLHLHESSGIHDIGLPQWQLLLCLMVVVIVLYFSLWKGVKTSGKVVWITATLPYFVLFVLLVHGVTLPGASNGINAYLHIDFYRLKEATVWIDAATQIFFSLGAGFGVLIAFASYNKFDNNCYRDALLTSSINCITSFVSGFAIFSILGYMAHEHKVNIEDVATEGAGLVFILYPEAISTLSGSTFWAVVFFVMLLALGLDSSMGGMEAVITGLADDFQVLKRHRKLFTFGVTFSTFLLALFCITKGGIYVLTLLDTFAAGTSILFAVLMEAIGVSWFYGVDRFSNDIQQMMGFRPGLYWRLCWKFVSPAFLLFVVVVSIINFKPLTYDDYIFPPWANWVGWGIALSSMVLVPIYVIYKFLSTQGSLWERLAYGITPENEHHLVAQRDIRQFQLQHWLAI

One may read the Ki as a dissociation constant, usually derived from enzyme kinetics or from competition with a known ligand. In the case of `CN1C2CCC1[C@@H](C(=O)Nc1ccc(CCNC(=O)[C@H]3C4CCC(C[C@@H]3c3ccc(-c5ccsc5)cc3)N4C)cc1)[C@@H](c1ccc(-c3ccsc3)cc1)C2` (stereo partly specified), the values for the Ratio Ki in the experiment listed under Homo sapiens [1] and in the experiment listed under Homo sapiens [4] were 0.48 and 4.6, respectively. In addition, the Ki in experiment [2] was 710 nM; in experiment [3], 340 nM; in experiment [5], 3300 nM.
As for `CN1C2CCC1[C@@H](C(=O)NCCCCCCCCCCNC(=O)[C@H]1C3CCC(C[C@@H]1c1ccc(-c4ccsc4)cc1)N3C)[C@@H](c1ccc(-c3ccsc3)cc1)C2`, the values for the Ratio Ki in the experiment listed under Homo sapiens [1] and in the experiment listed under Homo sapiens [4] were 0.72 and 4.4, respectively. Moreover, the Ki in experiment [2] amounted to 350 nM; in experiment [3], 250 nM; in experiment [5], 1500 nM.
In the same order, the values of `CN1C2CCC1[C@@H](C(=O)Nc1ccc(NC(=O)[C@H]3C4CCC(C[C@@H]3c3ccc(Cl)cc3)N4C)cc1)[C@@H](c1ccc(Cl)cc1)C2` are 4.6, 7.8, 690 nM, 3200 nM and 5400 nM.
On the same counts, the results for `CN1C2CCC1[C@@H](C(=O)Nc1ccc(CNC(=O)[C@H]3C4CCC(C[C@@H]3c3ccc(Cl)cc3)N4C)cc1)[C@@H](c1ccc(Cl)cc1)C2` (stereo partly specified) are 74, 39, 21 nM, 1500 nM and 810 nM.
On the same counts, the results for `CN1C2CCC1[C@@H](C(=O)OCc1cn(CCCCCCOC(=O)[C@H]3C4CCC(C[C@@H]3c3ccc(Cl)cc3)N4C)nn1)[C@@H](c1ccc(Cl)cc1)C2` (stereo partly specified) are 0.86, 8.5, 1 nM, 0.86 nM and 8.5 nM.
Consider `CN1C2CCC1[C@@H](C(=O)N[C@H]1CC[C@H](NC(=O)[C@H]3C4CCC(C[C@@H]3c3ccc(-c5ccsc5)cc3)N4C)CC1)[C@@H](c1ccc(-c3ccsc3)cc1)C2`, for which the Ratio Ki in the experiment listed under Homo sapiens [1] worked out at 0.62; in the experiment filed under Homo sapiens [4], 3.8. The figures for the Ki in experiment [2], in experiment [3] and in experiment [5] were 1300 nM, 810 nM and 5000 nM, respectively.
Take `CN1C2CCC1[C@@H](C(=O)NCc1ccc(CCNC(=O)[C@H]3C4CCC(C[C@@H]3c3ccc(Cl)cc3)N4C)cc1)[C@@H](c1ccc(Cl)cc1)C2` (stereo partly specified): the values for the Ratio Ki in the experiment listed under Homo sapiens [1] and in the experiment listed under Homo sapiens [4] were 3.3 and 5.2, respectively. For the same molecule, the Ki in experiment [2] came out at 20 nM; in experiment [3], 65 nM; in experiment [5], 100 nM.
In the same order, the values of `CN1C2CCC1[C@@H](C(=O)Nc1ccc(NC(=O)[C@H]3C4CCC(C[C@@H]3c3ccc(-c5ccsc5)cc3)N4C)cc1)[C@@H](c1ccc(-c3ccsc3)cc1)C2` are 1.3, 9.4, 210 nM, 270 nM and 1900 nM.
As for `CN1C2CCC1[C@@H](C(=O)NCc1ccc(CNC(=O)[C@H]3C4CCC(C[C@@H]3c3ccc(-c5ccsc5)cc3)N4C)cc1)[C@@H](c1ccc(-c3ccsc3)cc1)C2`, the Ratio Ki amounted to 1.7 in the experiment listed under Homo sapiens [1] and 6.7 in the experiment filed under Homo sapiens [4]. Moreover, the Ki amounted to 93 nM in experiment [2], 160 nM in experiment [3] and 620 nM in experiment [5].
On the same counts, the results for `CN1C2CCC1[C@@H](C(=O)NCCC1CCN(C(=O)[C@H]3C4CCC(C[C@@H]3c3ccc(Cl)cc3)N4C)CC1)[C@@H](c1ccc(Cl)cc1)C2` (stereo partly specified) are 14, 2.5, 180 nM, 2500 nM and 440 nM.
In the same order, the values of `CN1C2CCC1[C@@H](C(=O)NCCCCCCCCNC(=O)[C@H]1C3CCC(C[C@@H]1c1ccc(-c4ccsc4)cc1)N3C)[C@@H](c1ccc(-c3ccsc3)cc1)C2` are 0.68, 2.4, 690 nM, 470 nM and 1700 nM.
On to `COC(=O)[C@@H]1C2CCC(C[C@@H]1c1ccc(Cl)cc1)N2C` (stereo partly specified), for which, in experiment [2], the Ki amounted to 2.7 nM.
Turning to `COC(=O)[C@@H]1C2CCC(C[C@@H]1c1ccc(-c3ccsc3)cc1)N2C` (stereo partly specified), the Ratio Ki was 0.24 in the experiment filed under Homo sapiens [1] and 10 in the experiment listed under Homo sapiens [4]. Further, the Ki in experiment [2] came out at 2.5 nM; in experiment [3], 0.58 nM; in experiment [5], 26 nM.
In the same order, the values of `COC(=O)[C@@H]1C2CCC(C[C@@H]1c1ccc(I)cc1)N2C` (stereo partly specified) are 1.1, 4.9, 3.9 nM, 4.2 nM and 19 nM.
In the case of `CN1C2CCC1[C@@H](C(=O)OCc1cn(CCOC(=O)[C@H]3C4CCC(C[C@@H]3c3ccc(Cl)cc3)N4C)nn1)[C@@H](c1ccc(Cl)cc1)C2` (stereo partly specified), the Ratio Ki in the experiment filed under Homo sapiens [1] was 1.6; in the experiment filed under Homo sapiens [4], 7.3. Also, the Ki is 16 nM in experiment [2], 27 nM in experiment [3] and 120 nM in experiment [5].
On the same counts, the results for `CN1C2CCC1[C@@H](C(=O)NCc1ccc(CCNC(=O)[C@H]3C4CCC(C[C@@H]3c3ccc(-c5ccsc5)cc3)N4C)cc1)[C@@H](c1ccc(-c3ccsc3)cc1)C2` (stereo partly specified) are 0.38, 8.2, 160 nM, 62 nM and 1300 nM.
On the same counts, the results for `CN1C2CCC1[C@@H](C(=O)Nc1ccc(CNC(=O)[C@H]3C4CCC(C[C@@H]3c3ccc(-c5ccsc5)cc3)N4C)cc1)[C@@H](c1ccc(-c3ccsc3)cc1)C2` (stereo partly specified) are 0.92, 3.4, 800 nM, 730 nM and 2700 nM.
On the same counts, the results for `CN1C2CCC1[C@@H](C(=O)Nc1ccc(CCNC(=O)[C@H]3C4CCC(C[C@@H]3c3ccc(Cl)cc3)N4C)cc1)[C@@H](c1ccc(Cl)cc1)C2` (stereo partly specified) are 390, 27, 6.6 nM, 2600 nM and 180 nM.
In the case of `CN1C2CCC1[C@@H](C(=O)NCc1cccc(CNC(=O)[C@H]3C4CCC(C[C@@H]3c3ccc(-c5ccsc5)cc3)N4C)c1)[C@@H](c1ccc(-c3ccsc3)cc1)C2`, the Ratio Ki in the experiment filed under Homo sapiens [1] worked out at 3.7; in the experiment listed under Homo sapiens [4], 5.1. Further, the Ki in experiment [2] was determined as 230 nM; in experiment [3], 860 nM; in experiment [5], 1200 nM.
For the molecule `CN1C2CCC1[C@@H](C(=O)OCc1cn(CCCCCCCOC(=O)[C@H]3C4CCC(C[C@@H]3c3ccc(Cl)cc3)N4C)nn1)[C@@H](c1ccc(Cl)cc1)C2` (stereo partly specified), the Ratio Ki in the experiment listed under Homo sapiens [1] was 0.89; in the experiment listed under Homo sapiens [4], 5.1. Besides, the Ki in experiment [2] amounted to 3.9 nM; in experiment [3] it was 3.5 nM; in experiment [5], 20 nM.
In the case of `CN1C2CCC1[C@@H](C(=O)NCCCCCCNC(=O)[C@H]1C3CCC(C[C@@H]1c1ccc(-c4ccsc4)cc1)N3C)[C@@H](c1ccc(-c3ccsc3)cc1)C2`, the Ratio Ki in the experiment filed under Homo sapiens [1] and in the experiment listed under Homo sapiens [4] was 4 each time. Also, the inhibition constant (Ki) in experiment [2] was determined as 540 nM; in experiment [3], 2100 nM; in experiment [5], 2200 nM.
Consider `CN1C2CCC1[C@@H](C(=O)OCCCCCn1ccnn1)[C@@H](c1ccc(Cl)cc1)C2` (stereo partly specified), for which the figures for the Ratio Ki in the experiment filed under Homo sapiens [1] and in the experiment filed under Homo sapiens [4] were 3.6 and 69, respectively. The Ki in experiment [2] was 5.5 nM; in experiment [3], 20 nM; in experiment [5], 380 nM.
On the same counts, the results for `CN1C2CCC1[C@@H](C(=O)N[C@H]1CC[C@H](NC(=O)[C@H]3C4CCC(C[C@@H]3c3ccc(Cl)cc3)N4C)CC1)[C@@H](c1ccc(Cl)cc1)C2` are 4.6, 5.5, 890 nM, 4000 nM and 4900 nM.
